14-3-3 Bad PPI = inhibitors of 14-3-3 zeta/Bad binding, primary screen, biochemical, TR-FRET, bovine 14-3-3 zeta | TR-FRET 14-3-3zeta/Dy647-pBad peptide displacement, 1 h | inhibition, % at 21.7 µM | 220,000 compounds, 0.71% hits;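 active = inhibition above about 70%, limit read from the data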;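 also: 0% = full 14-3-3 plus peptide FRET controls and 100% = background without 14-3-3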
Target sequence (P63103 whole entry, looked up): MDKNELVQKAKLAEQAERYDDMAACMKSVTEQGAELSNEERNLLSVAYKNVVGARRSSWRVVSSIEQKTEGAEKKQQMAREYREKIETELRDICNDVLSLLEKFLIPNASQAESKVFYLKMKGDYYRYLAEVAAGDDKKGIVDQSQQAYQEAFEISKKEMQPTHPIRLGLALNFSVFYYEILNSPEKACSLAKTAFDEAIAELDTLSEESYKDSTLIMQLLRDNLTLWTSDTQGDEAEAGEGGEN
eIF4E 4G PPI = eIF4E–eIF4G protein interaction inhibitors, primary screen, biochemical, uHTS, TR-FRET, eIF4GI fragment. inhibition, % at 21.7 µM. TR-FRET eIF4E-eIF4GI(517-606) binding, 2 h. AID 782, 2007. Eukaryotic translation initiation factor 4E (Mus musculus) + Eukaryotic translation …. 220,000 compounds, 0.37% hits;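 also: 0% = full FRET control wells and 100% = background wells lacking eIF4GI fragment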
NCF1 inh = p47phox/p22phox peptide binding inhibitors, primary screen, biochemical, uHTS, NADPH oxidase regulatory subunit; inhibition, % at 24.7 µM; 220,000 compounds, 0.53% hits; fluorescence polarization, 2 h; Neutrophil cytosol factor 1 (Homo sapiens), P14598; AID 1274, 2008;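 also: 0% = p47phox with labelled peptide and 100% = labelled peptide alone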
Wee1 stabilizer = Wee1 degradation inhibitors, primary screen, cell-based, HeLa, Wee1K328M-luciferase, luminescence | reporter increase, % at 5 µM | AID 1321, 2008 | HeLa Luc-Wee1K328M stability; 100% = proteasome inhibitor MG132 effect | 220,000 compounds, 1.2% hits;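 active = activation above the mean of all tested compounds plus 3 SD, set per screening run, cut at about 8.8% in these data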;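 also: cells exposed to compound for 20 h before luminescence read; 0% = DMSO alone and 100% = MG132 at 30 µM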
RBBP9 inh = human RBBP9 inhibitors, primary screen, biochemical, fluorescence polarization, FP-Rh probe, HTS. Serine hydrolase RBBP9 (Homo sapiens), O75884. recombinant RBBP9. inhibition, % at 7.94 µM. 220,000 compounds, 0.2% hits. AID 1515, 2009;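 active = inhibition above the campaign mean of all tested compounds plus 3 SD, cut at about 14% in these data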;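 also: plate controls were DMSO wells with RBBP9 for no effect and wells lacking RBBP9 protein for full effect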
Target sequence (O75884 whole entry, looked up): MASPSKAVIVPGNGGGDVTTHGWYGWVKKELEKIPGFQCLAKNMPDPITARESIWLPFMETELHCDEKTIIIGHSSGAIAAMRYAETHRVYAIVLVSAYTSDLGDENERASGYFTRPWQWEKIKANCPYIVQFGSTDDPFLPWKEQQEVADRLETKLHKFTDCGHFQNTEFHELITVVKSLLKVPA
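Assay system: recombinant human RBBP9; Reagent: Serine-hydrolase probe FP-Rh, 375 nM pre-mixing; Doses: 7.94 µM single dose, 0.794% DMSO; Incubation: 30 min then 45 min, 25 °C; Detection: fluorescence polarization (mP), excitation 525 nm, emission 598 nm; Evaluation: percent inhibition from mP, scaled between DMSO and no-protein wells.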
An asterisk follows results filed as active; / = no result shown. Shown are actives, neighbours in structure and some others; about 2.8% of the full set was active somewhere.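 The calls were made as follows, unless noted: active = inhibition above about 30% (limit read from the data); inactive = the rest.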

SMILES	14-3-3 Bad PPI	eIF4E 4G PPI	NCF1 inh	Wee1 stabilizer	RBBP9 inh
C=CCc1cc(OC)ccc1OCC(O)CN1CCN(c2ccc(OC)cc2)CC1 (stereo unspecified)	24	0	-6	0	-9
COc1ccc(O)c(CN2CCN(C/C=C/c3ccccc3)CC2)c1	74*	-4	-7	1	-3
CC(C)(C)c1ccc(-c2noc(-c3ccc4c(c3)CCO4)n2)cc1	0	3	7	4	4
CCN(CC)CCn1c2ccccc2c2nc(C)sc21	82*	13	-3	-2	0
O=C1CC(=C2c3ccccc3-c3ccccc32)C(=O)N1CCN1CCN(c2cccc(Cl)c2)CC1	/	/	/	1	-8
COCC(=O)N(c1ccccc1)C(C)C(=O)OC (stereo unspecified)	9	2	-4	-1	0
COc1cccc(CNC(=O)C(=O)NCC(c2ccco2)N2CCOCC2)c1 (stereo unspecified)	-2	-7	0	1	-10
Cc1ccc(Cl)cc1N1CCN(C(=O)c2ccc3nc[nH]c3c2)CC1	-1	3	123*	-2	2
Fc1ccc2c(c1)C(c1ccncc1)=NNC(c1ccccc1)=N2	8	0	-2	0	-6
O=C(N/N=C/c1ccccn1)C(=O)N1CCCCCC1	-7	1	-9	-1	-5
CCSc1nnc(NC(=O)c2cc(OC)c(OC)c(OC)c2)s1	9	1	-2	2	-11
COc1ccc(Nc2nc3ccccc3nc2NS(=O)(=O)c2ccc(NC(C)=O)cc2)cc1	-5	0	-8	-3	-9
O=C1C2CCCN2C(c2ccco2)N1c1ccc(F)cc1 (stereo unspecified)	5	2	-10	10*	-6
COC(=O)c1ccc(CSc2n[nH]c(=S)s2)o1	30	33*	-2	3	-7
COc1ccccc1-c1nnc(SCC(=O)N2CCC(C)CC2)o1	-1	-2	9	-2	3
COCCCNCCCCOc1c(Cl)cc(C)cc1Br	79*	0	-2	0	-1
Cc1cccc(-n2c(O)c(C=Nc3ccccc3-c3n[nH]c(=S)[nH]c3=O)c3ccccc3c2=O)n1	-6	50*	-12	-1	-7
CC(C)C1Oc2ccccc2N(CC(=O)N(Cc2ccccn2)CC2CCCO2)C1=O (stereo unspecified)	-6	-2	-11	9.2*	-5
CC(C)OC(=O)c1cccc2c1C(=O)c1ccccc1-2	1	6	50*	2	-7
CN(C)c1ccc(/C=N/NC(=S)NCc2ccccc2)cc1	-20	1	-13	3	-7
Cc1ccc2oc(=O)c3cc(C(=O)NCCN4CCN(C)CC4)sc3c2c1	5	1	-10	10*	-5
O=c1c2ccccc2sn1-c1cc(S(=O)(=O)N2CCOCC2)ccc1N1CCOCC1	74*	71*	74*	2	45*
CCN1CCN(CCOc2ccc(Br)cc2C)CC1	89*	12	4	-3	9
CN(C)c1ccc(N=Cc2nc(-c3ccccc3)oc2O)cc1	-19	-2	58*	1	-5
O=C(O)c1cc(-c2ccco2)nn1-c1ccc(Cl)cc1	69	31*	-21	0	-8
SMILES	14-3-3 Bad PPI	eIF4E 4G PPI	NCF1 inh	Wee1 stabilizer	RBBP9 inh
O=C(NCc1cccc(Cl)c1)c1ccc2nc[nH]c2c1	3	2	-9	1	0
COc1ccc(OC)c(-c2cc(C(=O)N3CCCc4ccccc43)no2)c1	10	1	-9	-1	-2
CN(C)c1ccc(/C=c2\sc3nc(-c4ccccc4)nn3c2=O)cc1	8	-33	42*	-1	-3
O=C(CNc1cc(S(=O)(=O)N2CCCC2)ccc1OCC(F)(F)F)Nc1ccc(SC(F)F)cc1	0	-8	-21	2	-9
COc1ccc(Nc2nc3ccc(OC)cc3s2)cc1	-11	0	-1	-2	-5
CCSc1nnc(-c2ccccc2N)c(=O)[nH]1	0	-3	-8	-4	-7
CN1CCc2c(sc3c2C(=O)NC(c2ccc(-c4ccc(Cl)cc4)o2)N3)C1 (stereo unspecified)	17	-3	-20	-3	-1
Cc1ccc(C)c(OCc2nnc(NC(=O)c3ccc4c(c3)OCO4)s2)c1	-1	-4	-17	11*	-2
COc1ccc(-c2ccc(/C=C3/C(=N)N4C(C)=CSC4=NC3=O)o2)c([N+](=O)[O-])c1	62	8	12	6	-10
C/C=C\C=C/C(=O)Nc1cccc(C2=NOC3(C2)C[C@@H](C(N)=O)N(C(=O)/C=C/CC)C3)c1 (stereo partly specified)	-4	75*	-7	/	/
COc1ccc(-c2cc([C@H]3[C@@H]4C=CCC[C@@]4(C)C(=O)N3Cc3ccccc3)ccc2F)cc1	-1	45*	-6	/	/
CCN(C(=O)CN1CCOCC1)C1(C)C(=O)c2ccccc2C1=O	16	1	7	2	1
Cc1[nH]c(=O)[nH]c(=O)c1S(=O)(=O)N1c2ccc(F)cc2CCC1C (stereo unspecified)	5	-7	-25	-2	-2
CCOC(=O)C1=C(c2ccccc2)NC(N)=NC1c1ccc(OCc2ccc(C(=O)OC)cc2)cc1 (stereo unspecified)	90*	28	84*	0	5
O=C(c1cccc(F)c1)N1CCN(S(=O)(=O)Cc2ccccc2)CC1	-4	0	2	-2	-3
O=C(COC(=O)CCCOc1ccc(Cl)cc1Cl)NCc1ccccc1	2	-1	-7	-2	-4
Cc1ccccc1N1C(=O)c2sc3nc4c(c(=O)n3c2C1=O)CCC4	2	-4	69*	1	2
O=C(O)Cn1nc2ccccc2n1	-5	-10	-9	-2	-5
Clc1ccc(CN=C2Nc3ccccc3CS2)cc1	8	-4	-17	8.8*	-6
Cc1ccc(N(CC(N)=O)C2SC(=O)N(C)C2=O)cc1 (stereo unspecified)	80*	1	-5	5	-10
CCOCCCNC(=S)N1C2CCC1CC(NC(=O)Nc1ccc(C(=O)OCC)cc1)C2 (stereo unspecified)	-5	4	-5	3	-6
COc1ccc(C(C)=O)cc1COC(=O)c1c(C)noc1C	-12	12	27	1	-7
COc1ccc(C(C)=O)cc1COC(=O)c1ccc(OCc2c(C)noc2C)cc1	73*	-37	7	-1	0
CN(C(=O)CC1C(=O)NCCN1Cc1ccc(F)c(F)c1)C1CCOCC1 (stereo unspecified)	-5	-5	-7	-4	-1
O=C(N=Nc1c(O)n(Cc2ccccc2)c2ccccc12)c1cc2ccccc2cc1O	47	19	40*	-2	-4
CCCn1c(=O)[nH]c(=O)c2c1nc(-c1cccs1)n2CCOC	-6	5	-9	-2	2
COc1ccc(/C=C/C(=O)NCc2ccccn2)cc1OC	-14	-4	-2	-2	8
